Data as given in PubChem BioAssay AID2522 (Broad Institute, 2010).
Results filed as inconclusive are left out. Calls of active or inactive are those of the source.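 How the source made its calls: active means mean inhibition at 30 µM above 50% in every run; inconclusive means inhibition above 50% in some runs but not in others; inactive means inhibition at most 50% in every run.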

System: human washed platelets, A23187-induced P-selectin, flow cytometry
Experiment: calcium ionophore platelet activation inhibition – cell-based, fluorescence, flow cytometry, platelets, selectivity assay (AID 2522)
Conditions: at 30 µM, stronger effect = higher value
Outline: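 Assay system – platelets, A23187-induced surface P-selectin expression · Also added – Ca2+ ionophore A23187 at 10 µM, 15 min stimulation · Times – 20 min compound pre-incubation, 15 min A23187, 20 min staining · Signal – flow cytometry with PE-labeled anti-P-selectin antibody · Dosing – single compound dose of 30 µM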

SMILES: C/C(=N/NC(=O)C1CCCC1)c1ccc(NC(=O)C(F)(F)F)cc1
- inhibition: 6% (inactive)
- inhibition (measured here: inhibition, second run): 1%
